# Data published in ChEMBL document CHEMBL1151428, “Capability of 11 antipneumococcal antibiotics to select for resistance by multistep and single-step methodologies” (2007).
# Assays:
# Format in all cases: functional
# [1] = tested on: Streptococcus pneumoniae; test: Antimicrobial activity against drug-resistant Streptococcus pneumoniae isolate 24 after 50 passages with moxifloxacin measured after 10 antibiotic-free subculture by multi-step resistance selection technique
# How it was run: (§1)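 Mutants selected by daily broth passage in subinhibitory drug in cation-adjusted Mueller-Hinton broth with 5% lysed horse blood. Stability was tested by 10 daily passages on blood agar without antibiotic, then macrodilution MIC.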
# [2] = tested on: Streptococcus pneumoniae; test: Antimicrobial activity against drug-resistant Streptococcus pneumoniae isolate 24 after 14 passages with Telithromycin measured after 10 antibiotic-free subculture by multi-step resistance selection technique; how it was run: as §1
# [3] = tested on: Streptococcus pneumoniae; test: Antimicrobial activity against drug-resistant Streptococcus pneumoniae isolate 24 by NCCLS M7-A7 method
# [4] = tested on: Streptococcus pneumoniae; test: Antimicrobial activity against drug-resistant Streptococcus pneumoniae isolate 1635 after 49 passages with clarithromycin measured after 10 antibiotic-free subculture by multi-step resistance selection technique
# [5] = tested on: Streptococcus pneumoniae; test: Antimicrobial activity against drug-resistant Streptococcus pneumoniae isolate 1635 after 14 passages with azithromycin measured after 10 antibiotic-free subculture by multi-step resistance selection technique; how it was run: as §1
# [6] = tested on: Streptococcus pneumoniae; test: Antimicrobial activity against drug-resistant Streptococcus pneumoniae isolate 1635 after 49 passages by multi-step resistance selection technique
# How it was run: (§2)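 Daily serial passage in subinhibitory drug levels in 1 ml cation-adjusted Mueller-Hinton broth with 5% lysed horse blood; fresh broth for tigecycline. Each day, 10 μl were taken from the tube one to two dilutions below the MIC whose turbidity matched the growth control, and used to set the next MIC. […] MIC by macrodilution.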
# [7] = tested on: Streptococcus pneumoniae; test: Antimicrobial activity against drug-resistant Streptococcus pneumoniae isolate 1635 by NCCLS M7-A7 method
# [8] = tested on: Streptococcus pneumoniae; test: Antimicrobial activity against drug-resistant Streptococcus pneumoniae isolate 3243 after 20 passages with moxifloxacin measured after 10 antibiotic-free subculture by multi-step resistance selection technique; how it was run: as §1
# [9] = tested on: Streptococcus pneumoniae; test: Antimicrobial activity against drug-resistant Streptococcus pneumoniae isolate 3243 after 41 passages with clarithromycin measured after 10 antibiotic-free subculture by multi-step resistance selection technique
# [10] = tested on: Streptococcus pneumoniae; test: Antimicrobial activity against drug-resistant Streptococcus pneumoniae isolate 3243 after 33 passages with azithromycin measured after 10 antibiotic-free subculture by multi-step resistance selection technique; how it was run: as §1
# [11] = tested on: Streptococcus pneumoniae; test: Antimicrobial activity against drug-resistant Streptococcus pneumoniae isolate 3243 after 29 passages with Telithromycin measured after 10 antibiotic-free subculture by multi-step resistance selection technique; how it was run: as §1
# [12] = tested on: Streptococcus pneumoniae; test: Antimicrobial activity against drug-resistant Streptococcus pneumoniae isolate 3243 after 41 passages by multi-step resistance selection technique; how it was run: as §2
# [13] = tested on: Streptococcus pneumoniae; test: Antimicrobial activity against drug-resistant Streptococcus pneumoniae isolate 3243 by NCCLS M7-A7 method
# [14] = tested on: Streptococcus pneumoniae; test: Antimicrobial activity against drug-resistant Streptococcus pneumoniae isolate 3676 after 50 passages with moxifloxacin measured after 10 antibiotic-free subculture by multi-step resistance selection technique
# [15] = tested on: Streptococcus pneumoniae; test: Antimicrobial activity against drug-resistant Streptococcus pneumoniae isolate 3274 after 48 passages with Telithromycin measured after 10 antibiotic-free subculture by multi-step resistance selection technique; how it was run: as §1
# [16] = tested on: Streptococcus pneumoniae; test: Antimicrobial activity against drug-resistant Streptococcus pneumoniae isolate 3274 after 50 passages by multi-step resistance selection technique
# How it was run: (§3)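 Daily serial passage in subinhibitory drug levels in 1 ml cation-adjusted Mueller-Hinton broth with 5% lysed horse blood; fresh broth for tigecycline. Each day, 10 μl were taken from the tube one to two dilutions below the MIC whose turbidity matched the growth control, and used to set the next MIC. MIC by macrodilution.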
# [17] = tested on: Streptococcus pneumoniae; test: Antimicrobial activity against drug-resistant Streptococcus pneumoniae isolate 3274 by NCCLS M7-A7 method
# [18] = tested on: Streptococcus pneumoniae; test: Antimicrobial activity against drug-resistant Streptococcus pneumoniae isolate 2527 after 14 passages with gemifloxacin measured after 10 antibiotic-free subculture by multi-step resistance selection technique; how it was run: as §1
# [19] = tested on: Streptococcus pneumoniae; test: Antimicrobial activity against drug-resistant Streptococcus pneumoniae isolate 2527 after 20 passages with azithromycin measured after 10 antibiotic-free subculture by multi-step resistance selection technique; how it was run: as §1
# [20] = tested on: Streptococcus pneumoniae; test: Antimicrobial activity against drug-resistant Streptococcus pneumoniae isolate 2527 by NCCLS M7-A7 method
# [21] = tested on: Streptococcus pneumoniae; test: Antimicrobial activity against drug-resistant Streptococcus pneumoniae isolate 2527 after 50 passages by multi-step resistance selection technique; how it was run: as §2
# [22] = tested on: Streptococcus pneumoniae; test: Antimicrobial activity against drug-resistant Streptococcus pneumoniae isolate 3665 by NCCLS M7-A7 method
# [23] = tested on: Streptococcus pneumoniae; test: Antimicrobial activity against drug-resistant Streptococcus pneumoniae isolate 1077 after 49 passages with clindamycin measured after 10 antibiotic-free subculture by multi-step resistance selection technique
# [24] = tested on: Streptococcus pneumoniae; test: Antimicrobial activity against drug-resistant Streptococcus pneumoniae isolate 1077 after 29 passages with azithromycin measured after 10 antibiotic-free subculture by multi-step resistance selection technique; how it was run: as §1
# [25] = tested on: Streptococcus pneumoniae; test: Antimicrobial activity against drug-resistant Streptococcus pneumoniae isolate 1077 after 15 passages with Telithromycin measured after 10 antibiotic-free subculture by multi-step resistance selection technique; how it was run: as §1
# [26] = tested on: Streptococcus pneumoniae; test: Antimicrobial activity against drug-resistant Streptococcus pneumoniae isolate 1077 after 50 passages by multi-step resistance selection technique; how it was run: as §3
# [27] = tested on: Streptococcus pneumoniae; test: Antimicrobial activity against drug-resistant Streptococcus pneumoniae isolate 1077 by NCCLS M7-A7 method
# [28] = tested on: Streptococcus pneumoniae; test: Antimicrobial activity against drug-resistant Streptococcus pneumoniae isolate 1076 after 35 passages with moxifloxacin measured after 10 antibiotic-free subculture by multi-step resistance selection technique; how it was run: as §1
# [29] = tested on: Streptococcus pneumoniae; test: Antimicrobial activity against drug-resistant Streptococcus pneumoniae isolate 1076 after 14 passages with Telithromycin measured after 10 antibiotic-free subculture by multi-step resistance selection technique; how it was run: as §1
# [30] = tested on: Streptococcus pneumoniae; test: Antimicrobial activity against drug-resistant Streptococcus pneumoniae isolate 1076 by NCCLS M7-A7 method
# [31] = tested on: Streptococcus pneumoniae; test: Antimicrobial activity against drug-resistant Streptococcus pneumoniae isolate 3009 after 19 passages with moxifloxacin measured after 10 antibiotic-free subculture by multi-step resistance selection technique; how it was run: as §1
# [32] = tested on: Streptococcus pneumoniae; test: Antimicrobial activity against drug-resistant Streptococcus pneumoniae isolate 3009 after 18 passages with levofloxacin measured after 10 antibiotic-free subculture by multi-step resistance selection technique; how it was run: as §1
# [33] = tested on: Streptococcus pneumoniae; test: Antimicrobial activity against drug-resistant Streptococcus pneumoniae isolate 3009 after 21 passages with gemifloxacin measured after 10 antibiotic-free subculture by multi-step resistance selection technique; how it was run: as §1
# [34] = tested on: Streptococcus pneumoniae; test: Antimicrobial activity against drug-resistant Streptococcus pneumoniae isolate 3009 after 25 passages with clarithromycin measured after 10 antibiotic-free subculture by multi-step resistance selection technique
# [35] = tested on: Streptococcus pneumoniae; test: Antimicrobial activity against drug-resistant Streptococcus pneumoniae isolate 3009 after 25 passages by multi-step resistance selection technique; how it was run: as §2
# [36] = tested on: Streptococcus pneumoniae; test: Antimicrobial activity against drug-resistant Streptococcus pneumoniae isolate 3009 by NCCLS M7-A7 method
# [37] = tested on: Streptococcus pneumoniae; test: Antimicrobial activity against drug-resistant Streptococcus pneumoniae isolate 1635 after 14 passages with clindamycin measured after 10 antibiotic-free subculture by multi-step resistance selection technique
# [38] = tested on: Streptococcus pneumoniae; test: Antimicrobial activity against drug-resistant Streptococcus pneumoniae isolate 37 by NCCLS M7-A7 method
# [39] = tested on: Streptococcus pneumoniae; test: Antimicrobial activity against drug-resistant Streptococcus pneumoniae isolate 37 after 14 passages with Telithromycin measured after 10 antibiotic-free subculture by multi-step resistance selection technique
# [40] = tested on: Streptococcus pneumoniae; test: Antimicrobial activity against drug-resistant Streptococcus pneumoniae isolate 3413 by NCCLS M7-A7 method
# [41] = tested on: Streptococcus pneumoniae; test: Antimicrobial activity against drug-resistant Streptococcus pneumoniae isolate 3413 after 50 passages by multi-step resistance selection technique; how it was run: as §3
# [42] = tested on: Streptococcus pneumoniae; test: Antimicrobial activity against drug-resistant Streptococcus pneumoniae isolate 3413 after 30 passages with Telithromycin measured after 10 antibiotic-free subculture by multi-step resistance selection technique; how it was run: as §1
# [43] = tested on: Streptococcus pneumoniae; test: Antimicrobial activity against drug-resistant Streptococcus pneumoniae isolate 3676 after 44 passages with clarithromycin measured after 10 antibiotic-free subculture by multi-step resistance selection technique
# [44] = tested on: Streptococcus pneumoniae; test: Antimicrobial activity against drug-resistant Streptococcus pneumoniae isolate 3676 after 14 passages with Telithromycin measured after 10 antibiotic-free subculture by multi-step resistance selection technique
# [45] = tested on: Streptococcus pneumoniae; test: Antimicrobial activity against drug-resistant Streptococcus pneumoniae isolate 3676 after 44 passages by multi-step resistance selection technique
# How it was run: (§4)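 Daily serial passage in broth at subinhibitory drug levels: 1 ml cation-adjusted Mueller-Hinton broth with 5% lysed horse blood; fresh broth for tigecycline. Each day 10 μl inoculum taken from the tube one to two dilutions below MIC matching growth-control turbidity, used to set next MIC. Continued until ≥8-fold MIC rise, minimum 14, maximum 50 passages; MIC read by macrodilution.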
# [46] = tested on: Streptococcus pneumoniae; test: Antimicrobial activity against drug-resistant Streptococcus pneumoniae isolate 3676 by NCCLS M7-A7 method
# [47] = tested on: Streptococcus pneumoniae; test: Antimicrobial activity against drug-resistant Streptococcus pneumoniae isolate 3665 after 38 passages with moxifloxacin measured after 10 antibiotic-free subculture by multi-step resistance selection technique
# [48] = tested on: Streptococcus pneumoniae; test: Antimicrobial activity against drug-resistant Streptococcus pneumoniae isolate 3665 after 26 passages with clarithromycin measured after 10 antibiotic-free subculture by multi-step resistance selection technique
# [49] = tested on: Streptococcus pneumoniae; test: Antimicrobial activity against drug-resistant Streptococcus pneumoniae isolate 3665 after 14 passages with Telithromycin measured after 10 antibiotic-free subculture by multi-step resistance selection technique
# [50] = tested on: Streptococcus pneumoniae; test: Antimicrobial activity against drug-resistant Streptococcus pneumoniae isolate 3665 after 26 passages by multi-step resistance selection technique; how it was run: as §4
smiles,measurement,setting,value
CC[C@H]1OC(=O)[C@H](C)[C@@H](O[C@H]2C[C@@](C)(OC)[C@@H](O)[C@H](C)O2)[C@H](C)[C@@H](O[C@@H]2O[C@H](C)C[C@H](N(C)C)[C@H]2O)[C@](C)(OC)C[C@@H](C)C(=O)[C@H](C)[C@@H](O)[C@]1(C)O [CLARITHROMYCIN],MIC,[1],> 64 µg/mL
same,MIC,[2],> 64 µg/mL
same,MIC,[3],> 64 µg/mL
same,MIC,[4],> 64 µg/mL
same,MIC,[5],> 64 µg/mL
same,MIC,[6],> 64 µg/mL
same,MIC,[7],0.5 µg/mL
same,MIC,[8],0.004 µg/mL
same,MIC,[9],0.25 µg/mL
same,MIC,[10],0.5 µg/mL
same,MIC,[11],> 64 µg/mL
same,MIC,[12],0.25 µg/mL
same,MIC,[13],0.016 µg/mL
same,MIC,[14],4 µg/mL
same,MIC,[15],1 µg/mL
same,MIC,[16],0.03 µg/mL
same,MIC,[17],0.008 µg/mL
same,MIC,[18],0.016 µg/mL
same,MIC,[19],16 µg/mL
same,MIC,[20],0.008 µg/mL
same,MIC,[21],0.016 µg/mL
same,MIC,[22],2 µg/mL
same,MIC,[23],> 64 µg/mL
same,MIC,[24],> 64 µg/mL
same,MIC,[25],> 64 µg/mL
same,MIC,[26],0.008 µg/mL
same,MIC,[27],0.016 µg/mL
same,MIC,[28],> 64 µg/mL
same,MIC,[29],> 64 µg/mL
same,MIC,[30],> 64 µg/mL
same,MIC,[31],8 µg/mL
same,MIC,[32],8 µg/mL
same,MIC,[33],16 µg/mL
same,MIC,[34],64 µg/mL
same,MIC,[35],> 64 µg/mL
same,MIC,[36],16 µg/mL
same,MIC,[37],0.5 µg/mL
same,MIC,[38],> 64 µg/mL
same,MIC,[39],> 64 µg/mL
same,MIC,[40],8 µg/mL
same,MIC,[41],8 µg/mL
same,MIC,[42],16 µg/mL
same,MIC,[43],16 µg/mL
same,MIC,[44],2 µg/mL
same,MIC,[45],32 µg/mL
same,MIC,[46],4 µg/mL
same,MIC,[47],2 µg/mL
same,MIC,[48],8 µg/mL
same,MIC,[49],2 µg/mL
same,MIC,[50],16 µg/mL
